# According to ChEMBL document CHEMBL1132256, “Structure-activity relationships for substituted bis(acridine-4-carboxamides): a new class of anticancer agents” (J Med Chem, 1999):
# Test system: SK-OV-3
# Assay: inhibitory activity against ovarian carcinoma SKOV3 cell line.
# Format: functional
# Details: Homo sapiens
# Method in brief: (§1)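 Tested in the NCI human cell line panel. GI50 = drug concentration (nM) giving growth inhibition to 50% of controls; values below 10 nM were taken as 10 nM in calculations.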
row,GI50 [µM],SMILES
1,0.087,Cc1cccc2cc3cccc(C(=O)NCCCN(C)CCCNC(=O)c4cccc5cc6cccc(C)c6nc45)c3nc12
2,0.46,Cc1cc(C(=O)NCCCN(C)CCCNC(=O)c2cc(C)cc3cc4ccccc4nc23)c2nc3ccccc3cc2c1
3,0.32,Cc1ccc(C)c2nc3c(C(=O)NCCCN(C)CCCNC(=O)c4cccc5cc6c(C)ccc(C)c6nc45)cccc3cc12
4,12,COc1cccc2cc3cccc(C(=O)NCCCN(C)CCCNC(=O)c4cccc5cc6cccc(OC)c6nc45)c3nc12

# Test system: P388
# Assay: Inhibitory activity against Murine […]
# Format: functional, cell-based
# Details: Mus musculus
# Method in brief: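 Murine P388 leukemia cells seeded at 4.5 × 10^3 cells/well, cultured 3 days with drug; growth measured by [3H]TdR uptake. IC50 = drug concentration (nM) reducing cell number to 50% of controls. Independent assays in duplicate, CV ca. 25%.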
row,IC50 [µM],SMILES
1,0.023,Cc1cccc2cc3cccc(C(=O)NCCCN(C)CCCNC(=O)c4cccc5cc6cccc(C)c6nc45)c3nc12
2,0.22,Cc1cc(C(=O)NCCCN(C)CCCNC(=O)c2cc(C)cc3cc4ccccc4nc23)c2nc3ccccc3cc2c1
3,0.024,Cc1ccc(C)c2nc3c(C(=O)NCCCN(C)CCCNC(=O)c4cccc5cc6c(C)ccc(C)c6nc45)cccc3cc12
4,0.43,COc1cccc2cc3cccc(C(=O)NCCCN(C)CCCNC(=O)c4cccc5cc6cccc(OC)c6nc45)c3nc12

# Test system: Lewis lung carcinoma cell line
# Assay: Inhibitory activity of tested against Murine Lewis lung carcinoma
# Format: functional, cell-based
# Details: Mus musculus
# Method in brief: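 Lewis lung carcinoma (LLTC) cells at 10^3 cells/well, 4-day continuous drug exposure, growth read by sulforhodamine assay. IC50 (nM) = concentration giving 50% of control cell number. Duplicate independent assays, CV ca. 25%.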
row,IC50 [µM],SMILES
1,0.0018,Cc1cccc2cc3cccc(C(=O)NCCCN(C)CCCNC(=O)c4cccc5cc6cccc(C)c6nc45)c3nc12
2,0.067,Cc1cc(C(=O)NCCCN(C)CCCNC(=O)c2cc(C)cc3cc4ccccc4nc23)c2nc3ccccc3cc2c1
3,0.0032,Cc1ccc(C)c2nc3c(C(=O)NCCCN(C)CCCNC(=O)c4cccc5cc6c(C)ccc(C)c6nc45)cccc3cc12
4,0.17,COc1cccc2cc3cccc(C(=O)NCCCN(C)CCCNC(=O)c4cccc5cc6cccc(OC)c6nc45)c3nc12

# Test system: HCT-116
# Assay: inhibitory activity against colon HCT116 cell line.
# Format: functional
# Details: Homo sapiens
# Method in brief: as §1
row,GI50 [µM],SMILES
1,< 0.01,Cc1cccc2cc3cccc(C(=O)NCCCN(C)CCCNC(=O)c4cccc5cc6cccc(C)c6nc45)c3nc12
2,< 0.01,Cc1cc(C(=O)NCCCN(C)CCCNC(=O)c2cc(C)cc3cc4ccccc4nc23)c2nc3ccccc3cc2c1
3,< 0.01,Cc1ccc(C)c2nc3c(C(=O)NCCCN(C)CCCNC(=O)c4cccc5cc6c(C)ccc(C)c6nc45)cccc3cc12
4,0.33,COc1cccc2cc3cccc(C(=O)NCCCN(C)CCCNC(=O)c4cccc5cc6cccc(OC)c6nc45)c3nc12

# Test system: CAKI-1
# Assay: inhibitory activity against renal tumor […] cell line.
# Format: functional
# Details: Homo sapiens
# Method in brief: as §1
row,SMILES,GI50 [µM]
1,Cc1cccc2cc3cccc(C(=O)NCCCN(C)CCCNC(=O)c4cccc5cc6cccc(C)c6nc45)c3nc12,< 0.01
2,Cc1cc(C(=O)NCCCN(C)CCCNC(=O)c2cc(C)cc3cc4ccccc4nc23)c2nc3ccccc3cc2c1,0.247
3,Cc1ccc(C)c2nc3c(C(=O)NCCCN(C)CCCNC(=O)c4cccc5cc6c(C)ccc(C)c6nc45)cccc3cc12,< 0.01
4,COc1cccc2cc3cccc(C(=O)NCCCN(C)CCCNC(=O)c4cccc5cc6cccc(OC)c6nc45)c3nc12,1.49

# Test system: Jurkat
# Assay: Concentration required to inhibit 50% growth of human Jurkat cells
# Format: functional, cell-based
# Details: not given
# Method in brief: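 Jurkat leukemia (JLC) cells seeded at 3.75 × 10^3 cells/well and exposed to drug for 4 days; growth measured by sulforhodamine assay. IC50 = drug concentration (nM) reducing cell number to 50% of control cultures. Independent assays in duplicate, coefficients of variation ca. 25%.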
row,IC50 [µM],SMILES
1,0.011,Cc1cccc2cc3cccc(C(=O)NCCCN(C)CCCNC(=O)c4cccc5cc6cccc(C)c6nc45)c3nc12
2,0.255,Cc1cc(C(=O)NCCCN(C)CCCNC(=O)c2cc(C)cc3cc4ccccc4nc23)c2nc3ccccc3cc2c1
3,0.011,Cc1ccc(C)c2nc3c(C(=O)NCCCN(C)CCCNC(=O)c4cccc5cc6c(C)ccc(C)c6nc45)cccc3cc12
4,0.345,COc1cccc2cc3cccc(C(=O)NCCCN(C)CCCNC(=O)c4cccc5cc6cccc(OC)c6nc45)c3nc12

# Test system: HT-29
# Assay: inhibitory activity against colon HT-29 cell line.
# Format: functional
# Details: Homo sapiens
# Method in brief: as §1
row,GI50 [µM],SMILES
1,< 0.01,Cc1cccc2cc3cccc(C(=O)NCCCN(C)CCCNC(=O)c4cccc5cc6cccc(C)c6nc45)c3nc12
2,0.265,Cc1cc(C(=O)NCCCN(C)CCCNC(=O)c2cc(C)cc3cc4ccccc4nc23)c2nc3ccccc3cc2c1
3,< 0.01,Cc1ccc(C)c2nc3c(C(=O)NCCCN(C)CCCNC(=O)c4cccc5cc6c(C)ccc(C)c6nc45)cccc3cc12
4,0.103,COc1cccc2cc3cccc(C(=O)NCCCN(C)CCCNC(=O)c4cccc5cc6cccc(OC)c6nc45)c3nc12

# Test system: MCF7
# Assay: inhibitory activity against multi drug resistant MCF cell line.
# Format: functional
# Details: Homo sapiens, in the assay text read “MCF7 cell line” for “multi drug resistant MCF cell line”
# Method in brief: as §1
row,GI50 [µM],SMILES
1,< 0.01,Cc1cccc2cc3cccc(C(=O)NCCCN(C)CCCNC(=O)c4cccc5cc6cccc(C)c6nc45)c3nc12
2,0.546,Cc1cc(C(=O)NCCCN(C)CCCNC(=O)c2cc(C)cc3cc4ccccc4nc23)c2nc3ccccc3cc2c1
3,< 0.01,Cc1ccc(C)c2nc3c(C(=O)NCCCN(C)CCCNC(=O)c4cccc5cc6c(C)ccc(C)c6nc45)cccc3cc12
4,0.394,COc1cccc2cc3cccc(C(=O)NCCCN(C)CCCNC(=O)c4cccc5cc6cccc(OC)c6nc45)c3nc12

# Test system: NCI/ADR-RES
# Assay: inhibitory activity against multi drug resistant NCI/ADR cell line.
# Format: functional
# Details: Homo sapiens
# Method in brief: as §1
row,SMILES,GI50 [µM]
1,Cc1cccc2cc3cccc(C(=O)NCCCN(C)CCCNC(=O)c4cccc5cc6cccc(C)c6nc45)c3nc12,0.116
2,Cc1cc(C(=O)NCCCN(C)CCCNC(=O)c2cc(C)cc3cc4ccccc4nc23)c2nc3ccccc3cc2c1,0.657
3,Cc1ccc(C)c2nc3c(C(=O)NCCCN(C)CCCNC(=O)c4cccc5cc6c(C)ccc(C)c6nc45)cccc3cc12,0.172
4,COc1cccc2cc3cccc(C(=O)NCCCN(C)CCCNC(=O)c4cccc5cc6cccc(OC)c6nc45)c3nc12,1.39

# Test system: Jurkat
# Assay: Ratio of inhibitory activity against amsacrine resistant jurkat cells to inhibitory activity against wild type human jurkat cells
# Format: functional
# Details: not given
# Method in brief: (§2)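 Wild-type Jurkat (JLC) and its amsacrine-resistant (JLA) or doxorubicin-resistant (JLD) sublines each seeded at 3.75 × 10^3 cells/well, 4 days with drug, sulforhodamine read-out. IC50 (nM) for 50% of control cell number; ratio = resistant-line IC50 divided by JLC IC50. Duplicate assays, CV ca. 25%.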
row,SMILES,Ratio
1,Cc1cccc2cc3cccc(C(=O)NCCCN(C)CCCNC(=O)c4cccc5cc6cccc(C)c6nc45)c3nc12,0.4
2,Cc1cc(C(=O)NCCCN(C)CCCNC(=O)c2cc(C)cc3cc4ccccc4nc23)c2nc3ccccc3cc2c1,0.7
3,Cc1ccc(C)c2nc3c(C(=O)NCCCN(C)CCCNC(=O)c4cccc5cc6c(C)ccc(C)c6nc45)cccc3cc12,0.4
4,COc1cccc2cc3cccc(C(=O)NCCCN(C)CCCNC(=O)c4cccc5cc6cccc(OC)c6nc45)c3nc12,0.5

# Test system: Jurkat
# Assay: Ratio of inhibitory activity against doxorubicin resistant jurkat cells to inhibitory activity against wild type human jurkat cells
# Format: functional
# Details: not given
# Method in brief: as §2
row,SMILES,Ratio
1,Cc1cccc2cc3cccc(C(=O)NCCCN(C)CCCNC(=O)c4cccc5cc6cccc(C)c6nc45)c3nc12,0.7
2,Cc1cc(C(=O)NCCCN(C)CCCNC(=O)c2cc(C)cc3cc4ccccc4nc23)c2nc3ccccc3cc2c1,1.1
3,Cc1ccc(C)c2nc3c(C(=O)NCCCN(C)CCCNC(=O)c4cccc5cc6c(C)ccc(C)c6nc45)cccc3cc12,0.7
4,COc1cccc2cc3cccc(C(=O)NCCCN(C)CCCNC(=O)c4cccc5cc6cccc(OC)c6nc45)c3nc12,0.8
